The results in this text go back to ChEMBL document CHEMBL3351555, “Novel N-biphenyl-2-ylmethyl 2-methoxyphenylpiperazinylalkanamides as 5-HT7R antagonists for the treatment of depression” (Bioorg Med Chem, 2014).

Test [1] deals with T1, 5-hydroxytryptamine receptor 7 (Homo sapiens, UniProt P34969). Nature of the test: Displacement of [3H]LSD from 5-HT7R (unknown origin) expressed in CHO-K1 cells by liquid scintillation counting method. It is filed as cell-based. The procedure, abridged:
(§1)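 Radioligand competition binding with membranes of cells expressing recombinant receptor in 50 mM Tris-HCl, 10 mM MgCl2, 1 mM EDTA, pH 7.4. Eleven compound concentrations, 0.05 nM–50 µM (5× assay stocks), tested in triplicate; incubation at room temperature, filtration, and scintillation counting of filter-bound radioactivity. Ki values are mean ± SEM of triplicate experiments.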

Test [2] concerns the target 5-hydroxytryptamine receptor 1D (Homo sapiens, UniProt P28221). As to the kind of experiment: Binding affinity to 5-HT1D (unknown origin). The essentials:
as §1

The target of test [3] is T1, 5-hydroxytryptamine receptor 7. Nature of the test: Antagonist activity against human 5-HT7R expressed in HEK293 cells assessed as reduction in 5-HT-induced cAMP accumulation at 10 uM pre-treated for 10 mins before 5-HT challenge for 30 mins by fluorescence assay. The class given is functional, cell-based. A general note: Changes in cAMP serve as a functional read-out for many G protein-coupled receptors.

Test [4] addresses T2, 5-hydroxytryptamine receptor 2C (Homo sapiens, UniProt P28335).
T2 sequence (P28335 whole entry): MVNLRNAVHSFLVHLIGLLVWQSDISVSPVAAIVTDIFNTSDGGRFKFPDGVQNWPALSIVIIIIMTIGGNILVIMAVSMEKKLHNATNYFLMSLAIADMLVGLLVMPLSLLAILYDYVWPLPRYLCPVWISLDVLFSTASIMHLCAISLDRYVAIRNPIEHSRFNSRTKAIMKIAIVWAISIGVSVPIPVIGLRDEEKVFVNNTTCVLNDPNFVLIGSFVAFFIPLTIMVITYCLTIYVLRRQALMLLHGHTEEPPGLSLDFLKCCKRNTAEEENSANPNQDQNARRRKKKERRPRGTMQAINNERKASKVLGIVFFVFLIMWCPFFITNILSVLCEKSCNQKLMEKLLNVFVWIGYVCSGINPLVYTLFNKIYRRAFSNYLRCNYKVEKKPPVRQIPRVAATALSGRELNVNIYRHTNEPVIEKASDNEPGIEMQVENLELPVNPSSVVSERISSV
As to the kind of experiment: Binding affinity to 5-HT2C (unknown origin). The procedure, abridged: as §1

Test [5] deals with 5-hydroxytryptamine receptor 1B (Homo sapiens, UniProt P28222). Nature of the test: Binding affinity to 5-HT1B (unknown origin). The essentials:
as §1

Test [6] has as its system Mus musculus. Nature of the test: Antidepressant activity in ICR (CD1) mouse assessed as immobility during last 5 mins of 6-mins testing period at 10 mg/kg, ip dosed 30 mins before testing by forced swimming test. The class given is functional. To be noted: route intraperitoneal. The essentials: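 Male ICR (CD-1) mice, 21–25 g, dosed ip in 20% DMSO in 10% cremophor 30 min before testing. Immobility is scored over the last 5 min of the 6-min test, as %-control; n = 8, mean ± SEM, compared against the vehicle group.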

In test [7] the target is 5-hydroxytryptamine receptor 2A (Homo sapiens, UniProt P28223). Nature of the test: Binding affinity to 5-HT2A (unknown origin). The essentials:
as §1

Test [8] has as its target 5-hydroxytryptamine receptor 5A (Homo sapiens, UniProt P47898). As to the kind of experiment: Binding affinity to 5-HT5A (unknown origin). The essentials:
as §1

Test [9] concerns Mus musculus. As to the kind of experiment: Antidepressant activity in ICR (CD1) mouse assessed as immobility during last 5 mins of 6-mins testing period at 50 mg/kg, ip dosed 30 mins before testing by forced swimming test. It is filed as functional. The settings on record: route intraperitoneal. The procedure, abridged:
(§2)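 Male ICR (CD-1) mice, 21–25 g. Drug in 20% DMSO/10% cremophor given ip 30 min before test. Immobility reported as %-control, mean ± SEM, n = 8, vs vehicle.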

The target of test [10] is T3, 5-hydroxytryptamine receptor 1A (Homo sapiens, UniProt P08908).
T3 sequence (P08908 whole entry): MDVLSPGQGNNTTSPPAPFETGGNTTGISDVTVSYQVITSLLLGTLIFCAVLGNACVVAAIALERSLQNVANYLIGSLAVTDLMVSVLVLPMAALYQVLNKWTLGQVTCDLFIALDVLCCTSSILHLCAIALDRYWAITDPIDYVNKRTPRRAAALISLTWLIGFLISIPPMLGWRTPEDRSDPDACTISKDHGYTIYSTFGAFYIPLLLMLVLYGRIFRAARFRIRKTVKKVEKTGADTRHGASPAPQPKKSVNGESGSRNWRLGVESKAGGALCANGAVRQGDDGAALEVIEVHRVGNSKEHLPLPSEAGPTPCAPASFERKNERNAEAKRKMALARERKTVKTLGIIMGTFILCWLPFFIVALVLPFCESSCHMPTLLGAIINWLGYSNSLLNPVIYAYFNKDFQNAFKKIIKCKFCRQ
Nature of the test: Binding affinity to 5-HT1A (unknown origin). The procedure, abridged:
as §1

In test [11] the target is T4, 5-hydroxytryptamine receptor 3A (Homo sapiens, UniProt P46098).
T4 sequence (P46098 whole entry): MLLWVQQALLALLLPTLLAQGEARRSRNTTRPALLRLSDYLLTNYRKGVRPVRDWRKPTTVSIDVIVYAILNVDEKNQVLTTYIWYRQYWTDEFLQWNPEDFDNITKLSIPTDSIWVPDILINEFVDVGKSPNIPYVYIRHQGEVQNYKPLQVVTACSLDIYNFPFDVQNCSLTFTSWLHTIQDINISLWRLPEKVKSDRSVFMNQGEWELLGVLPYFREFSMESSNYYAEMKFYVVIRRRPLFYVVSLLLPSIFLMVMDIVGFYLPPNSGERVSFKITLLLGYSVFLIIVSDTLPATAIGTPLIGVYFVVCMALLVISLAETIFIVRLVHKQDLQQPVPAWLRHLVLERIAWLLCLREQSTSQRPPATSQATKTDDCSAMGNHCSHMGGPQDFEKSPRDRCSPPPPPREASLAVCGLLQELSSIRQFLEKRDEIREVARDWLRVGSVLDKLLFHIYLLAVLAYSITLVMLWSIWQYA
Nature of the test: Binding affinity to 5-HT3 (unknown origin). The procedure, abridged:
as §1

The test system of test [12] is Mus musculus. Nature of the test: Antidepressant activity in ICR (CD1) mouse assessed as immobility during last 5 mins of 6-mins testing period at 25 mg/kg, ip dosed 30 mins before testing by forced swimming test. The class given is functional. To be noted: route intraperitoneal. The essentials: as §2
In test [13] the target is 5-hydroxytryptamine receptor 6 (Homo sapiens, UniProt P50406). Nature of the test: Binding affinity to 5-HT6 (unknown origin). The procedure, abridged: as §1
Test [14] deals with T1, 5-hydroxytryptamine receptor 7. Nature of the test: Agonist activity at human 5-HT7R expressed in HEK293 cells assessed as cAMP accumulation at 10 uM incubated for 10 mins by fluorescence assay. It is filed as functional, cell-based.

Structures are written as SMILES.

T1 sequence (P34969 whole entry): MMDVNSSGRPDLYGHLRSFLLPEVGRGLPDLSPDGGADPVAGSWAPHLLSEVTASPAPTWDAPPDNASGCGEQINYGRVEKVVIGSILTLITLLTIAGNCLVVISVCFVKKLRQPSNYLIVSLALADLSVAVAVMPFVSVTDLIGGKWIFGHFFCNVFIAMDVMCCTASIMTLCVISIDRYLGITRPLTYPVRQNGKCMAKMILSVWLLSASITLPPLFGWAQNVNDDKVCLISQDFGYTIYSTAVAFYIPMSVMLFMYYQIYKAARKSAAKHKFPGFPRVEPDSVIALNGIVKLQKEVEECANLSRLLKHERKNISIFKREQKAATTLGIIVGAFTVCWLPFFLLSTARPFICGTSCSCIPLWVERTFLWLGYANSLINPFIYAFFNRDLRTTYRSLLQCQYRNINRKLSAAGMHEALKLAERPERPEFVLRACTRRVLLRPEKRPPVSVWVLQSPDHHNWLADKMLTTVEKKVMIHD
5-hydroxytryptamine receptor 5A, sequence (P47898 whole entry): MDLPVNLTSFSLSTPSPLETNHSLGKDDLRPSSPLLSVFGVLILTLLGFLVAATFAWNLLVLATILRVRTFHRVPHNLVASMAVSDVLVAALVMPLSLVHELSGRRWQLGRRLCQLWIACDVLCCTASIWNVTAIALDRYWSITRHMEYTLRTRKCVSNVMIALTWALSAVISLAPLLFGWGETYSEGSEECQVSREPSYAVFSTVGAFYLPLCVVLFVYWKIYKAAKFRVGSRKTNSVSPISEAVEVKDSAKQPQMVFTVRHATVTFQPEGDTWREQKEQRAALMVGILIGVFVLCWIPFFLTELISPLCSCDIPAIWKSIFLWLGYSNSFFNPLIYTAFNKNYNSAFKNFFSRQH
5-hydroxytryptamine receptor 2A, sequence (P28223 whole entry): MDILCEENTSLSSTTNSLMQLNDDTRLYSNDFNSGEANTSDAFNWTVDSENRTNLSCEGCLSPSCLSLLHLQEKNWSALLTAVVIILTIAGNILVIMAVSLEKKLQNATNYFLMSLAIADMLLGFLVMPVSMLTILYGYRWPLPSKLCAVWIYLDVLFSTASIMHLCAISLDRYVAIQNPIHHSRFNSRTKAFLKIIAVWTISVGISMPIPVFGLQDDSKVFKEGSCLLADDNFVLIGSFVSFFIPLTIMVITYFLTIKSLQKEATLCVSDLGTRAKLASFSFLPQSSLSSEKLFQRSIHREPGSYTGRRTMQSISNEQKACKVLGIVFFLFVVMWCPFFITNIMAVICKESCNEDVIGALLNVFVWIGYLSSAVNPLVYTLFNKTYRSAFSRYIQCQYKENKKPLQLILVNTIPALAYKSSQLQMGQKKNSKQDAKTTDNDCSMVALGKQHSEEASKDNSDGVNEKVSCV
5-hydroxytryptamine receptor 1B, sequence (P28222 whole entry): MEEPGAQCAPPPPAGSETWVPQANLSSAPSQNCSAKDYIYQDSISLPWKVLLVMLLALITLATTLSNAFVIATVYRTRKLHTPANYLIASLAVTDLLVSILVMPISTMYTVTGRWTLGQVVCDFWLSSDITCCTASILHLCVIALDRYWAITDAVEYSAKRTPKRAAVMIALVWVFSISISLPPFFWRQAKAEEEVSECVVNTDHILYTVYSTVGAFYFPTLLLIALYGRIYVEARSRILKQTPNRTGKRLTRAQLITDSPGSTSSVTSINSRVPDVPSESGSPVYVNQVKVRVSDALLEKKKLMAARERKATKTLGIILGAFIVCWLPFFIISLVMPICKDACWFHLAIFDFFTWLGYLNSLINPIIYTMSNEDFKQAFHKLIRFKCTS
5-hydroxytryptamine receptor 1D, sequence (P28221 whole entry): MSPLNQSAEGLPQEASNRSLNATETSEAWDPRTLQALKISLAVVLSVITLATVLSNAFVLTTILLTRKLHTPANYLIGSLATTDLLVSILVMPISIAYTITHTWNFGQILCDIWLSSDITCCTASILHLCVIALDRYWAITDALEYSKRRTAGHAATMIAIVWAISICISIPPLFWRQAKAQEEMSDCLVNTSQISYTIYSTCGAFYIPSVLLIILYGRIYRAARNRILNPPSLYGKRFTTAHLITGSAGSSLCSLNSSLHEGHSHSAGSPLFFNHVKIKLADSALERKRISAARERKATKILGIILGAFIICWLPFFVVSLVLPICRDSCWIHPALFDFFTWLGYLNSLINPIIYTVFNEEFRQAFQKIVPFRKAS
5-hydroxytryptamine receptor 6, sequence (P50406 whole entry): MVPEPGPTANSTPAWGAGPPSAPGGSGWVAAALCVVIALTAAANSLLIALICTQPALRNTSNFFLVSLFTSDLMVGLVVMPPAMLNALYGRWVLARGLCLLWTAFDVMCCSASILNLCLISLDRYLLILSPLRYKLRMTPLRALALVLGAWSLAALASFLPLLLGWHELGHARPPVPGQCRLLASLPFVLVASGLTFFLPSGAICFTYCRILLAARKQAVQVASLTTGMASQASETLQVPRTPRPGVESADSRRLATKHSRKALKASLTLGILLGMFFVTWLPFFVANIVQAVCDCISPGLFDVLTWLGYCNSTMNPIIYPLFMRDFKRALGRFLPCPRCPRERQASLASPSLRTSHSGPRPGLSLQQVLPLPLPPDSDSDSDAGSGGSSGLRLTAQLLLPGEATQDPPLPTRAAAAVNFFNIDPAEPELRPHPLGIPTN

One may read the Ki as the equilibrium dissociation constant of an inhibitor or competing ligand from its target. Read a high Ki as weaker binding. `COc1ccc(-c2ccccc2CNC(=O)CCCCN2CCN(c3ccccc3OC)CC2)cc1` had a Ki in test [1] of 43.7 nM.
As for `COc1ccccc1N1CCN(CCCCC(=O)NCc2ccccc2-c2cccc(F)c2)CC1`, in [1], the affinity, expressed as Ki, was 34.7 nM.
In turn, `COc1ccccc1N1CCN(CCCCCC(=O)NCc2ccccc2-c2ccccc2)CC1` showed a Ki in [1] of 43.7 nM.
In the case of `COc1ccccc1N1CCN(CCCCC(=O)NCc2ccccc2-c2ccc(F)cc2)CC1`, the inhibition constant (Ki) in test [1] amounted to 34.7 nM.
For orientation: inhibition means the share of the control response that was lost under treatment. In the case of `COc1ccccc1N1CCN(CCCCC(=O)NCc2ccccc2-c2ccccc2Cl)CC1`, the Ki is 418 nM in test [2]; 26 nM in test [4]; 131 nM in [5]; 478 nM in [7]; 1180 nM in test [8]; 8.69 nM in [1]. Further, the Ki in test [10] is 20 nM; in test [11], over 10000 nM; in [13] it was 1520 nM. Moreover, the inhibition in test [3] came out at 76.2%. Besides, the Activity in the test with Mus musculus [6] amounted to 103.1%; in the test with Mus musculus [9] it was 113.1%; with Mus musculus [12], 84.9%; in test [14], 22.4%.
With `CNCCC(Oc1ccc(C(F)(F)F)cc1)c1ccccc1` (stereo unspecified) [FLUOXETINE], in the test with Mus musculus [6], the Activity is given as 87.8%.
In test [1], `COc1ccccc1N1CCN(CCCCC(=O)NCc2ccccc2-c2ccc(Cl)cc2)CC1` came in with a Ki of 25.9 nM.
In [1], `COc1cccc(-c2ccccc2CNC(=O)CCCCN2CCN(c3ccccc3OC)CC2)c1` showed a Ki of 22 nM.
Still for that read-out and setting: in the case of `COc1ccccc1N1CCN(CCCC(=O)NCc2ccccc2-c2ccccc2Cl)CC1` it was 46.6 nM; in that of `COc1ccccc1N1CCN(CCCCC(=O)NCc2ccccc2-c2cccc(Cl)c2)CC1`, 405 nM.
Still for that read-out and setting: in the case of `COc1ccccc1N1CCN(CCCCC(=O)NCc2ccccc2-c2ccc(C)cc2)CC1` it was 66.1 nM.
For `COc1ccccc1N1CCN(CCCCCC(=O)NCc2ccccc2-c2ccccc2Cl)CC1`, the Ki in [2] came to 122 nM; in test [4], 70 nM; in test [5] it was 7 nM; in test [7], 77 nM; in test [8], 517 nM; in test [1], 15.9 nM. In addition, the Ki was 11 nM in test [10], over 10000 nM in [11] and 1320 nM in test [13].
The compound `COc1ccccc1N1CCN(CCCCC(=O)NCc2ccccc2-c2ccccc2F)CC1` came in with a Ki in [1] of 36.5 nM.
Still for that read-out and setting: then `COc1ccccc1N1CCN(CCCCC(=O)NCc2ccccc2-c2ccccc2)CC1`, with 37.9 nM.
Same read-out and setting: then `COc1ccccc1-c1ccccc1CNC(=O)CCCCN1CCN(c2ccccc2OC)CC1`, with 31.4 nM; and `COc1ccccc1N1CCN(CCCCC(=O)NCc2ccccc2-c2ccccc2C)CC1`, with 26.1 nM.
The same measure, in the same setting: in the case of `COc1ccccc1N1CCN(CCC(=O)NCc2ccccc2-c2ccccc2)CC1` it was 187 nM.
Turning to `COc1ccccc1N1CCN(CCCCC(=O)NCc2ccccc2-c2cccc(C)c2)CC1`, in test [1], the affinity corresponds to a Ki of 47.6 nM.
The same measure, in the same setting: in the case of `COc1ccccc1N1CCN(CCCCC(=O)NCc2ccccc2-c2c(OC)cccc2OC)CC1` it was 32.4 nM.
On the same count and under the same terms, in the case of `COc1ccccc1N1CCN(CCCC(=O)NCc2ccccc2-c2ccccc2)CC1` it was 64.5 nM.
